Reference: ChEMBL document CHEMBL1130202, “Biologically active heteroarotinoids exhibiting anticancer activity and decreased toxicity” (J Med Chem, 1997)
Activity calls are given as the source filed them. The calls are words filed in the database; no cut-off is given here.

Experiments:
Mus musculus [1] = organism: Mus musculus; assay: Calculated 30-day maximally tolerated dose based on 10% weight loss in mice at mid dose 2; type: functional
Mus musculus [2] = organism: Mus musculus; assay: Effect of compound on right testicle to body weight ratios in mice at mid dose 1 on day 65; type: functional
How it was run: (§1)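 Male B6D2F1 mice dosed daily by gavage with compound in corn oil; vehicle 1 (corn oil) controls run to termination on day 65. Low, mid 1, mid 2 and high dose groups, with dosage increases partway through the study. Organ-to-body weight ratios (×1000) taken at necropsy on day 65, reported as mean ± SD for 4 to 8 animals and as % difference from vehicle.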

Mus musculus [3] = organism: Mus musculus; assay: Calculated 30-day maximally tolerated dose based on 10% weight loss in mice at mid dose 1; type: functional
Mus musculus [4] = organism: Mus musculus; assay: Approximate day to 10% weight loss in mice at low dose; type: functional
How it was run: (§2)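 Male B6D2F1 mice dosed daily by gavage in corn oil; body weights followed to termination (day 65, or day 25 for TTNPB 0.01/0.05 mg/kg/day groups) and compared with the matching vehicle group. Value is approximate day of onset of 10% body weight reduction versus vehicle.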

Mus musculus [5] = organism: Mus musculus; assay: Effect of compound on Spleen to body weight ratios in mice at mid dose 2 on day 65; type: functional; how it was run: as §1
Mus musculus [6] = organism: Mus musculus; assay: Total dose of 10% weight loss in mice at mid dose 1; type: functional
Mus musculus [7] = organism: Mus musculus; assay: Enlarged lymph in gross pathological observations in mice with hypervitaminosis A at low dose with gross observations/total number of mice in group; 1/16; type: functional, organism-based
Mus musculus [8] = organism: Mus musculus; assay: Effect of compound on serum triglycerides levels in mice at high dose on day 29; type: functional
How it was run: (§3)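 Male B6D2F1 mice dosed daily by oral gavage in corn oil at low, mid 1, mid 2 or high dose. Blood sampled on set days (8, 29, 36, 65) for clinical chemistry, serum alkaline phosphatase and triglycerides. Group mean ± SD reported as % relative to vehicle 1; significance p < 0.05 versus corn oil vehicle.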

Mus musculus [9] = organism: Mus musculus; assay: Approximate day to 10% weight loss in mice at mid dose 1; type: functional; how it was run: as §2
Mus musculus [10] = organism: Mus musculus; assay: Compound total dose to termination (day 25/65) in mid dose 2; type: functional
How it was run: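 Male B6D2F1 mice given daily oral gavage in corn oil; dosages increased during the study (day 30 or day 51 depending on compound). Cumulative dose in mg/kg administered up to termination (day 65, or day 25 for TTNPB 0.01/0.05 mg/kg/day groups).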

Mus musculus [11] = organism: Mus musculus; assay: Effect of compound on serum triglycerides levels in mice at mid dose 1 on day 29; type: functional
How it was run: (§4)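 Male B6D2F1 mice were gavaged daily with compound in corn oil at low, mid 1, mid 2 or high dose. Serum triglycerides and circulating white blood cells were measured on the stated day (8, 29, 36, 65). Values are group mean ± SD expressed as % relative to corn-oil vehicle, with significance at p ≤ 0.05.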

Mus musculus [12] = organism: Mus musculus; assay: Effect of compound on thymus to body weight ratios in mice at low dose on day 65; type: functional
How it was run: (§5)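 Male B6D2F1 mice were dosed daily by gavage in corn oil, with TTNPB given at 0.1–0.8 or 0.01/0.05 mg/kg/day. Thymus-to-body weight ratio (×1000) was taken at necropsy on day 65 against vehicle 1, or on day 25 for the 0.01/0.05 groups against vehicle 2. Mean ± SD of 4–8 animals, reported as % difference from vehicle.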

Mus musculus [13] = organism: Mus musculus; assay: Effect of compound on serum Alkaline phosphatase levels in mice at high dose on day 36; type: functional; how it was run: as §3
Mus musculus [14] = organism: Mus musculus; assay: Effect of compound on serum Alkaline phosphatase levels in mice at mid dose 2 on day 36; type: functional; how it was run: as §3
Mus musculus [15] = organism: Mus musculus; assay: Approximate day to 10% weight loss in mice at high dose; type: functional; how it was run: as §2
Mus musculus [16] = organism: Mus musculus; assay: Effect of compound on adrenal to body weight ratios in mice at low dose on day 65; type: functional; how it was run: as §1
Mus musculus [17] = organism: Mus musculus; assay: Total dose of 10% weight loss in mice at high dose; type: functional
Mus musculus [18] = organism: Mus musculus; assay: Effect of compound on adrenal to body weight ratios in mice at mid dose 2 on day 65; type: functional; how it was run: as §1
Mus musculus [19] = organism: Mus musculus; assay: Average number of fractures per mouse at low dose
Mus musculus [20] = organism: Mus musculus; assay: Effect of compound on Spleen to body weight ratios in mice at mid dose 1 on day 65; type: functional; how it was run: as §1
Mus musculus [21] = organism: Mus musculus; assay: Effect of compound on adrenal to body weight ratios in mice at mid dose 1 on day 65; type: functional; how it was run: as §1
Mus musculus [22] = organism: Mus musculus; assay: Effect of compound on serum Alkaline phosphatase levels in mice at low dose on day 65; type: functional; how it was run: as §3
Mus musculus [23] = organism: Mus musculus; assay: Average number of fractures per mouse at mid dose 2
Mus musculus [24] = organism: Mus musculus; assay: Total dose of 10% weight loss in mice at mid dose 2; type: functional
Mus musculus [25] = organism: Mus musculus; assay: Approximate day to 10% weight loss in mice at mid dose 2; type: functional; how it was run: as §2
Mus musculus [26] = organism: Mus musculus; assay: Effect of compound on thymus to body weight ratios in mice at mid dose 2 on day 65; type: functional; how it was run: as §5
Mus musculus [27] = organism: Mus musculus; assay: Calculated 30-day maximally tolerated dose based on 10% weight loss in mice at low dose; type: functional
Mus musculus [28] = organism: Mus musculus; assay: Skin scaling in mice at mid dose 2 with Hypervitaminosis; 0/16; type: functional, organism-based
How it was run: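 Male B6D2F1 mice were dosed daily by gavage in corn oil and observed for skin scaling of the ears, mouth, nose, eyelids, feet, tail or ventral body. Results are given as affected animals over animals in the group, with the day of first observation.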

Mus musculus [29] = organism: Mus musculus; assay: Total dose of 10% weight loss in mice at low dose; type: functional
Mus musculus [30] = organism: Mus musculus; assay: Effect of compound on serum Alkaline phosphatase levels in mice at low dose on day 29; type: functional; how it was run: as §3
Mus musculus [31] = organism: Mus musculus; assay: Average number of fractures per mouse at high dose
Mus musculus [32] = organism: Mus musculus; assay: Effect of compound on right testicle to body weight ratios in mice at mid dose 2 on day 65; type: functional; how it was run: as §1
Mus musculus [33] = organism: Mus musculus; assay: Effect of compound on right testicle to body weight ratios in mice at low dose on day 65; type: functional; how it was run: as §1
Mus musculus [34] = organism: Mus musculus; assay: Effect of compound on thymus to body weight ratios in mice at mid dose 1 on day 65; type: functional; how it was run: as §5
Mus musculus [35] = organism: Mus musculus; assay: Enlarged spleen in Gross pathological observations in mice with hypervitaminosis A at low dose with gross observations/total number of mice in group; 0/16; type: functional, organism-based
CC-B = assay: Relative transcriptional activation activity relative to t-RA; type: functional, Homo sapiens
How it was run: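 CC-B reporter cells (CC-1 cervical line carrying a CAT gene under a RARE with a tk promoter) were seeded at 4×10^5 cells/well in MEM with nonessential amino acids, pyruvate and 10% FBS, the serum lots having negligible t-RA by HPLC. Triplicate cultures were screened at 10^-6 M with 0.1% DMSO final. After 48 h, CAT activity ([3H]acetyl-CoA) per mg protein was taken as treated/control and expressed relative to t-RA. Average of three experiments.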

Mus musculus [36] = organism: Mus musculus; assay: Effect of compound on right testicle to body weight ratios in mice at high dose on day 65; type: functional; how it was run: as §1
Mus musculus [37] = organism: Mus musculus; assay: Calculated 30-day maximally tolerated dose based on 10% weight loss in mice at high dose; type: functional
Mus musculus [38] = organism: Mus musculus; assay: Effect of compound on serum triglycerides levels in mice at mid dose 1 on day 36; type: functional; how it was run: as §4
Mus musculus [39] = organism: Mus musculus; assay: Effect of compound on serum Alkaline phosphatase levels in mice at mid dose 2 on day 65; type: functional; how it was run: as §3
Mus musculus [40] = organism: Mus musculus; assay: Effect of compound on white blood cells levels in mice at mid dose 2 on day 65; type: functional; how it was run: as §4

| Compound | Max tolerated dose (Mus musculus [1]) [mg/kg] | Activity (Mus musculus [2]) | Max tolerated dose (Mus musculus [3]) [mg/kg] | Activity (Mus musculus [4]) | Activity (Mus musculus [5]) | Dose (Mus musculus [6]) [mg/kg] | Activity (Mus musculus [8]) | Activity (Mus musculus [9]) | Activity (Mus musculus [11]) | Activity (Mus musculus [12]) | Activity (Mus musculus [13]) | Activity (Mus musculus [15]) | Activity (Mus musculus [16]) | Dose (Mus musculus [17]) [mg/kg] | Activity (Mus musculus [18]) | Activity (Mus musculus [19]) | Activity (Mus musculus [20]) | Activity (Mus musculus [21]) | Activity (Mus musculus [22]) | Activity (Mus musculus [23]) | other results |
| --- | --- | --- | --- | --- | --- | --- | --- | --- | --- | --- | --- | --- | --- | --- | --- | --- | --- | --- | --- | --- | --- |
| CC(/C=C/C=C(\C)c1ccc2c(c1)C(C)(C)CCS2)=C\C(=O)O | >27.6 | 3.1 | >13.8 | >65 | 2.2 | >414.2 | 164.2 | >65 | 174.1 | 1.7 | 84.6 | 54 | 0.3 | 1016.8 | 0.3 | 0 | 2 | 0.3 | 127.5 | 0 | Activity (Mus musculus [7]): inactive; Total dose (Mus musculus [10]): 828.4 mg/kg; Activity (Mus musculus [14]): 75.6; Dose (Mus musculus [24]): >828.4 mg/kg; Activity (Mus musculus [25]): >65; Activity (Mus musculus [26]): 1.6; Max tolerated dose (Mus musculus [27]): >6.9 mg/kg; Activity (Mus musculus [28]): inactive; Dose (Mus musculus [29]): >207.1 mg/kg; Activity (Mus musculus [30]): 94.9; Activity (Mus musculus [31]): 0.3; Activity (Mus musculus [32]): 2.8; Activity (Mus musculus [33]): 2.6; Activity (Mus musculus [34]): 1.5; Activity (Mus musculus [35]): inactive; Relative activity (CC-B): 52; Activity (Mus musculus [36]): 2.7; Max tolerated dose (Mus musculus [37]): 33.9 mg/kg; Activity (Mus musculus [38]): 212.7; Activity (Mus musculus [39]): 137 |
| CC(/C=C/C=C(\C)c1ccc2c(c1)C(C)(C)CCO2)=C\C(=O)O | 24.4 | 2.9 | >13.8 | >65 | 2.7 | >414.2 | 208.2 | >65 | 167.3 | 1.6 | 91.9 | 53 | 0.3 | 952.8 | 0.3 | 0 | 2.5 | 0.3 | 115.7 | 0.6 | Activity (Mus musculus [40]): 4.51; Activity (Mus musculus [7]): inactive; Total dose (Mus musculus [10]): 828.4 mg/kg; Dose (Mus musculus [24]): 732.4 mg/kg; Activity (Mus musculus [25]): 61; Activity (Mus musculus [26]): 1.5; Max tolerated dose (Mus musculus [27]): >6.9 mg/kg; Activity (Mus musculus [28]): inactive; Dose (Mus musculus [29]): >207.1 mg/kg; Activity (Mus musculus [30]): 96.8; Activity (Mus musculus [31]): 1; Activity (Mus musculus [32]): 3.3; Activity (Mus musculus [33]): 3.2; Activity (Mus musculus [34]): 1.6; Activity (Mus musculus [35]): inactive; Relative activity (CC-B): 50; Activity (Mus musculus [36]): 3; Max tolerated dose (Mus musculus [37]): 31.8 mg/kg; Activity (Mus musculus [38]): 202.8; Activity (Mus musculus [39]): 136.8 |
| C/C(=C\c1ccc(C(=O)O)cc1)c1ccc2c(c1)C(C)(C)CCO2 | 7.4 | 2 | 6.3 | >65 | 7.1 | 190.2 | 192 | 51 | 175.9 | 1.5 | 86.3 | 36 | 0.3 | 280.8 | 0.3 | 0.4 | 5 | 0.4 | 115 | 3.4 | Activity (Mus musculus [40]): 6.55; Activity (Mus musculus [14]): 93.3; Dose (Mus musculus [24]): 220.6 mg/kg; Activity (Mus musculus [25]): 41; Activity (Mus musculus [26]): 0.9; Max tolerated dose (Mus musculus [27]): >4.9 mg/kg; Dose (Mus musculus [29]): 147.1 mg/kg; Activity (Mus musculus [31]): 1.3; Activity (Mus musculus [32]): 1.9; Activity (Mus musculus [33]): 1.9; Activity (Mus musculus [34]): 1.3; Relative activity (CC-B): 31; Max tolerated dose (Mus musculus [37]): 9.4 mg/kg; Activity (Mus musculus [39]): 134.8 |
